In ChEMBL document CHEMBL3526032, “Ablation of both organic cation transporter (OCT)1 and OCT2 alters metformin pharmacokinetics but has no effect on tissue drug exposure and pharmacodynamics” (Drug Metab Dispos, 2012):
Active and inactive are the calls of the source. The rule behind the calls is not given here.

Key:
OCT2 over OCT1 = assay: Selectivity for OCT2 (unknown origin) over OCT1 (unknown origin); format: ADME; details: human
Mus musculus [1] = assay: Antidiabetic activity in Oct1/Oct2-knockout FVB mouse assessed as reduction in blood glucose level at 10 mg/kg, po by oral glucose tolerance test; format: functional, organism-based; parameters: dose 10 mg/kg
Summary of the method: (§1)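 Male FVB mice, wild type or Oct1/2-knockout, fasted 16 h. Day 1: oral vehicle (1% hydroxyethyl cellulose/0.25% polysorbate-80/0.05% antifoam) given at -30 min. Day 8: oral metformin 10-300 mg/kg instead. At 0 min, oral glucose 2.5 g/kg.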

Mus musculus [2] = assay: Antidiabetic activity in wild type FVB mouse assessed as reduction in blood glucose level at 10 mg/kg, po by oral glucose tolerance test; format: functional, organism-based; parameters: dose 10 mg/kg; summary of the method: as §1
Mus musculus [3] = assay: Antidiabetic activity in po dosed Oct1/Oct2-knockout FVB mouse assessed as reduction in blood glucose level by oral glucose tolerance test relative to control; format: functional; summary of the method: as §1
Mus musculus [4] = assay: Antidiabetic activity in Oct1/Oct2-knockout FVB mouse assessed as plasma insulin level at 300 mg/kg, po by oral glucose tolerance test; format: functional, organism-based; parameters: dose 300 mg/kg
Summary of the method: (§2)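 Plasma insulin measured by immunoassay at 0, 30, 60, 90 and 120 min during an oral glucose tolerance test (2.5 g/kg) in 16-h fasted male FVB wild-type or Oct1/2-knockout mice. Oral vehicle or metformin (10-300 mg/kg) given 30 min before glucose.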

Mus musculus [5] = assay: Antidiabetic activity in wild type FVB mouse assessed as plasma insulin level at 300 mg/kg, po by oral glucose tolerance test; format: functional, organism-based; parameters: dose 300 mg/kg; summary of the method: as §2
Mus musculus [6] = assay: Antidiabetic activity in po dosed wild type FVB mouse assessed as reduction in blood glucose level by oral glucose tolerance test relative to control; format: functional; summary of the method: as §1
Mus musculus [7] = assay: Antidiabetic activity in wild type FVB mouse assessed as reduction in blood glucose level at 300 mg/kg, po by oral glucose tolerance test relative to control; format: functional, organism-based; parameters: dose 300 mg/kg; summary of the method: as §1
Mus musculus [8] = assay: Antidiabetic activity in Oct1/Oct2-knockout FVB mouse assessed as blood glucose AUC level at 300 mg/kg, po by oral glucose tolerance test relative to control; format: functional; summary of the method: as §1
Mus musculus [9] = assay: Antidiabetic activity in wild type FVB mouse assessed as half-maximal efficacious AUC at 300 mg/kg, po by oral glucose tolerance test relative to control; format: functional, organism-based; parameters: dose 300 mg/kg
Mus musculus [10] = assay: Antidiabetic activity in Oct1/Oct2-knockout FVB mouse assessed as reduction in blood glucose level at 300 mg/kg, po by oral glucose tolerance test relative to control; format: functional, organism-based; parameters: dose 300 mg/kg; summary of the method: as §1
Mus musculus [11] = assay: Antidiabetic activity in Oct1/Oct2-knockout FVB mouse assessed as half-maximal efficacious AUC at 300 mg/kg, po by oral glucose tolerance test relative to control; format: functional, organism-based; parameters: dose 300 mg/kg
Mus musculus [12] = assay: Antidiabetic activity in wild type FVB mouse assessed as blood glucose AUC level at 300 mg/kg, po by oral glucose tolerance test relative to control; format: functional; summary of the method: as §1
[13] = Drug excretion in Oct1/Oct2-knockout FVB mouse urine at 10 mg/kg, iv after 2 hrs
in vivo [14] = details: FVB, mouse, iv, 10 mg/kg
[15] = Clearance in wild type FVB mouse at 10 mg/kg, iv; details: in vivo
in vivo [16] = details: FVB, mouse, plasma, iv, 10 mg/kg
[17] = Clearance in Oct1/Oct2-knockout FVB mouse at 10 mg/kg, iv; details: in vivo
in vivo [18] = details: FVB, mouse, iv, 10 mg/kg; remark: listed apart in the source
[19] = Initial plasma concentration in wild type FVB mouse at 10 mg/kg, iv
[20] = Drug recovery in wild type FVB mouse urine assessed as corrected compound recovery by measuring nominal to observerd glomerular filtration rate ratio at 10 mg/kg, iv
[21] = Initial plasma concentration in Oct1/Oct2-knockout FVB mouse at 10 mg/kg, iv
in vivo [22] = details: FVB, mouse, plasma, iv, 10 mg/kg; remark: listed apart in the source
[23] = Volume of distribution at steady state in Oct1/Oct2-knockout FVB mouse at 10 mg/kg, iv; details: in vivo
[24] = Drug recovery in Oct1/Oct2-knockout FVB mouse urine assessed as corrected compound recovery by measuring nominal to observerd glomerular filtration rate ratio at 10 mg/kg, iv
in vivo [25] = details: FVB, mouse, plasma, iv, 10 mg/kg; remark: listed apart in the source
in vivo [26] = details: FVB, mouse, plasma, iv, 10 mg/kg; remark: listed apart in the source
[27] = Drug excretion in wild type FVB mouse urine at 10 mg/kg, iv after 2 hrs
[28] = Volume of distribution at steady state in wild type FVB mouse at 10 mg/kg, iv; details: in vivo

**Q.** With `NC12CC3CC(CC(C3)C1)C2` [AMANTADINE] as the compound, how does the selectivity ratio (OCT2 over OCT1) read?
**A.** 20

**Q.** With `CC(N)Cc1ccccc1` (stereo not given) [AMPHETAMINE] as the compound, how does the selectivity ratio (OCT2 over OCT1) read?
**A.** 20

**Q.** With `CN(C)C(=N)NC(=N)N.Cl` [METFORMIN HYDROCHLORIDE] as the compound, how does the Activity (Mus musculus [1]) read?
**A.** inactive

**Q.** What about the Activity (Mus musculus [2]) of the same compound?
**A.** inactive

**Q.** What about the ED50 (Mus musculus [3]) of the same compound?
**A.** 151 mg/kg

**Q.** And the Activity (Mus musculus [4])?
**A.** Active

**Q.** What about the Activity (Mus musculus [5]) of the same compound?
**A.** Active

**Q.** What about the ED50 (Mus musculus [6]) of the same compound?
**A.** 110 mg/kg

**Q.** What about the Activity (Mus musculus [7]) of the same compound?
**A.** Active

**Q.** And the Activity (Mus musculus [8])?
**A.** 42%

**Q.** What about the AUC (Mus musculus [9]) of the same compound?
**A.** 26000 ng·h/mL

**Q.** What about the Activity (Mus musculus [10]) of the same compound?
**A.** Active

**Q.** What about the AUC (Mus musculus [11]) of the same compound?
**A.** 70000 ng·h/mL

**Q.** What about the Activity (Mus musculus [12]) of the same compound?
**A.** 39%

**Q.** What does the source list for `CC[N+](CC)(CC)CC` [TETRYLAMMONIUM]?
**A.** dose excreted at 2 h [13]: 30%; half-life (in vivo [14]): 12 min; clearance [15]: 58.7 mL/min/kg; AUC(0-t) (in vivo [16]): 2410 ng·h/mL; clearance [17]: 16.9 mL/min/kg; half-life (in vivo [18]): 18.6 min; C0 [19]: 22700 ng/mL; dose excreted [20]: 95%; C0 [21]: 67.4 µg/mL; AUC(0-t) (in vivo [22]): 9100 ng·h/mL; Vd [23]: 0.318 L/kg; dose excreted [24]: 62%; AUC(0-inf) (in vivo [25]): 2840 ng·h/mL; AUC(0-inf) (in vivo [26]): 9840 ng·h/mL; dose excreted at 2 h [27]: 35%; Vd [28]: 1.52 L/kg
